One series concerns L6. The experiment in a line: Cytotoxicity against rat L6 cells by Alamar blue assay. The class given is cell-based. The method in brief:
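L6 rat myoblasts were run by the same Alamar Blue protocol as the trypanosome assay. Seven 3-fold serial dilutions were incubated 72 h at 37 °C, 5% CO₂, followed by 2–4 h with dye.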
A general note: Resazurin is reduced to fluorescent resorufin, in cell work by metabolically active cells.

The next series relates to Plasmodium falciparum. The experiment in a line: Antiplasmodial activity against chloroquine and pyrimethamine resistant Plasmodium falciparum K1 infected in human erythrocytes assessed as reduction in [3H]hypoxanthine incorporation measured after 24 hrs by liquid scintillation counting method. The class given is functional, organism-based.
For series [1], the system named is Trypanosoma brucei rhodesiense. Briefly: Antitrypanosomal activity against Trypanosoma brucei rhodesiense STIB900 measured after 72 hrs by alamar blue dye based fluorimetry analysis. The class given is functional, organism-based. To be noted: STIB900, 72 h.
Series [2] has as its system Poly(dA-dT)oligonucleotide. The experiment in a line: Binding affinity to poly (dA-dT) (unknown origin) by circular dichroism spectroscopy. Type of series: nucleic-acid assay.
Series [3] relates to Poly(dA-dT)oligonucleotide.
The subject of series [4] is Trypanosoma brucei rhodesiense. The experiment in a line: Antitrypanosomal activity against bloodstream form of Trypanosoma brucei rhodesiense STIB900 infected in mouse assessed as reduction in parasitemia by measuring time taken to cure at 5 mg/kg, ip measured up to 60 days (reference value: 11 days). Type of series: functional. The note with it: time day <=60.
The nature of series [5]: Selectivity index, ratio of IC50 for cytotoxicity against rat L6 cells to IC50 for antitrypanosomal activity against Trypanosoma brucei rhodesiense STIB900. The class given is toxicity, cell-based. The note with it: read-out: Selectivity Index. The gist of the method:
(§1)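 SI = IC50(L6)/IC50(parasite): K1 P. falciparum for the antiplasmodial index, T. b. rhodesiense STIB900 for the antitrypanosomal index. L6 rat myoblasts were run as in the trypanosome assay: MEM with 2-mercaptoethanol and 15% heat-inactivated horse serum, seven 3-fold serial dilutions, 72 h at 37 °C in 5% CO2.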

Series [6] is described as follows: Selectivity index, ratio of IC50 for cytotoxicity against rat L6 cells to IC50 for antiplasmodial activity against chloroquine and pyrimethamine resistant Plasmodium falciparum K1 infected in human red blood cells. Type of series: toxicity, cell-based. The note with it: read-out: Selectivity Index. The gist of the method: as §1
For series [7], the system named is Trypanosoma brucei rhodesiense. The experiment in a line: Antitrypanosomal activity against Trypanosoma brucei rhodesiense STIB900 infected in mouse assessed as reduction in parasitemia by measuring time taken to cure at 25 mg/kg, po measured up to 60 days (reference value: 11 days). To be noted: time day <=60. Type of series: functional.

Active and inactive are the calls of the source. The calls are words filed in the database; no cut-off is given here.

The values below come from ChEMBL document CHEMBL4825701, “New antiparasitic flexible triaryl diamidines, their prodrugs and aza analogues: Synthesis, in vitro and in vivo biological evaluation, and molecular modelling studies” (Eur J Med Chem, 2021).

One may read the IC50 as the concentration that inhibits the measured activity by half. The ΔTm is the change in melting temperature against a reference sample. Turning to `N=C(N)c1ccc(Cc2ccc(-c3ccc(C(=N)N)cc3)nc2)cc1`, the IC50 is 18.1 µM with L6, 0.0112 µM in the series on Plasmodium falciparum and 0.041 µM in series [1]. The result in [2] was inactive. Besides, the ΔTm in series [3] worked out at 1 °C. In series [4], the Time is greater than 60 days. The results for the selectivity ratio in series [5] and in [6] were 441 and 1620, respectively.
Regarding `N=C(N)c1ccc(Cc2ccc(-c3ccc(C(=N)N)cc3)cc2)cc1`, the concentration for half-maximal inhibition (IC50) in the series with L6 was found to be 4 µM; in the series with Plasmodium falciparum it was 0.003 µM; in [1], 0.073 µM. Further, the ΔTm in [3] stood at 9 °C. For the same compound, the Time in series [4] was 22 days. Further, the figures for the selectivity ratio in series [5] and in series [6] were 54.8 and 1330, respectively.
Consider `CO/N=C(\N)c1ccc(-c2ccc(Oc3ccc(/C(N)=N\OC)cc3)nc2)cc1`, for which the IC50 with L6 amounted to 91 µM; in series [1], 14.4 µM. For the same compound, the figures for the selectivity ratio in series [5] and in series [6] were 6.3 and 9.7, respectively.
On to `N=C(N)c1ccc(Cc2ccc(Cc3cccc(C(=N)N)c3)cc2)cc1`, for which the concentration for half-maximal inhibition (IC50) was 28.3 µM in the series on L6 and 0.015 µM in [1]. The ΔTm in [3] came to 0.5 °C. The Time in series [4] was 15.5 days. Further, the selectivity ratio came out at 1890 in series [5] and 1230 in [6].
As to `CO/N=C(\N)c1ccc(Oc2cccc(Oc3ccc(/C(N)=N\OC)cc3)n2)cc1`, the IC50 in the series on L6 came to 117 µM; in series [1], 26.1 µM. The selectivity ratio in series [5] was 4.5; in series [6], 12.3.
Turning to `N=C(N)c1ccc(Cc2ccc(Cc3ccc(C(=N)N)cc3)o2)cc1`, the IC50 with L6 was 25 µM; in series [1] it was 0.027 µM. Also, the ΔTm in [3] came out at 2.25 °C. In addition, in series [4], the Time came out at 18.75 days. Besides, the results for the selectivity ratio in [5] and in series [6] were 930 and 1390, respectively.
Regarding `N=C(N)c1ccc(-c2ccc(Cc3cccc(C(=N)N)c3)cc2)cc1`, the values for the IC50 (with L6; in the series on Plasmodium falciparum; in series [1]) were 2 µM, 0.031 µM and 0.035 µM, respectively. In addition, the ΔTm in series [3] turned out to be 8.5 °C. In addition, the Time in series [4] was 22.75 days. Moreover, the selectivity ratio stood at 57.1 in series [5] and 64.5 in series [6].
For the compound `CO/N=C(/N)c1ccc(Cc2ccc(Cc3ccc(/C(N)=N\OC)cc3)cc2)cc1`, the results for the IC50 (with L6; in the series with Plasmodium falciparum; in [1]) were 37.3 µM, greater than 9.5 µM and 12.6 µM, respectively. In addition, the selectivity ratio in series [6] is greater than 3.9.
Take `CO/N=C(\N)c1cccc(Cc2ccc(Cc3ccc(/C(N)=N\OC)cc3)cc2)c1`: the IC50 with L6 is 32.3 µM; in the series on Plasmodium falciparum, greater than 9.5 µM; in [1] it was 18.7 µM. Also, the selectivity ratio is 1.7 in series [5] and greater than 3.4 in series [6]. Further, the Time in [7] came to 9.2 days.
For the compound `N=C(N)c1ccc(Oc2cccc(Oc3ccc(C(=N)N)cc3)n2)cc1`, the figures for the IC50 (in the series on L6; in the series on Plasmodium falciparum; in series [1]) were 99.3 µM, 0.323 µM and 0.378 µM, respectively. In addition, the thermal shift (ΔTm) in series [3] was found to be 1.25 °C. In addition, the selectivity ratio in [5] amounted to 263; in series [6] it was 307.
`N=C(N)c1ccc(Oc2ccc(-c3ccc(C(=N)N)cc3)cn2)cc1`: the IC50 in the series on L6 stood at 2.1 µM; in series [1], 0.011 µM. In addition, the outcome in [2] was inactive. In series [3], the ΔTm was found to be 17.8 °C. Besides, the Time in [4] is greater than 45.5 days. Further, the selectivity ratio in [5] came out at 191; in [6] it was 525.
`N=C(N)c1ccc(Cc2ccc(Cc3ccc(C(=N)N)cc3)cc2)cc1`: the figures for the IC50 (in the series on L6; in the series with Plasmodium falciparum; in series [1]) were 19.4 µM, 0.023 µM and 0.072 µM, respectively. Further, the ΔTm in [3] was determined as 1 °C. Besides, the Time in series [4] stood at 16.25 days. Moreover, the selectivity ratio in series [5] is 269; in [6], 970.
Take `CN(C)CCCC(=O)O/N=C(\N)c1ccc(Cc2ccc(-c3ccc(/C(N)=N\OC(=O)CCCN(C)C)cc3)cc2)cc1`: the IC50 with L6 was found to be 1.1 µM; in the series with Plasmodium falciparum it was 0.183 µM; in series [1] it was 0.105 µM. For the same compound, the selectivity ratio in [5] was 10.5; in series [6], 6. Further, in series [7], the Time amounted to 7 days.
Turning to `N=C(N)c1ccc(-c2ccc(-c3ccc(C(=N)N)cc3)o2)cc1` [FURAMIDINE], the Time in series [4] stood at 24 days.
Consider `CO/N=C(\N)c1cccc(Cc2ccc(-c3ccc(/C(N)=N\OC)cc3)cc2)c1`, for which the IC50 is 34.8 µM with L6, greater than 9.5 µM in the series on Plasmodium falciparum and 16.6 µM in series [1]. Further, the results for the selectivity ratio in series [5] and in [6] were 2.1 and 3.7, respectively. Further, the Time in series [7] came to 13 days.
For the compound `N=C(N)c1ccc(OCCCCCOc2ccc(C(=N)N)cc2)cc1` [PENTAMIDINE], in series [4], the Time is 20 days.
